From ChEMBL document CHEMBL4334464, “From Phenylthiazoles to Phenylpyrazoles: Broadening the Antibacterial Spectrum toward Carbapenem-Resistant Bacteria” (J Med Chem, 2019)
Values after ≈ are worked out from the molar mass of the structure shown. Active and inactive are the calls of the source. The calls are words filed in the database; no cut-off is given here.

Tests used:
Staphylococcus aureus [1] = test: Antibacterial activity against methicillin-resistant Staphylococcus aureus NRS384-USA300 clinical isolates after 18 to 20 hrs in aerobic condition by CLSI protocol based broth microdilution assay; type: functional
Staphylococcus aureus [2] = test: Antibacterial activity against Methicillin-sensitive Staphylococcus aureus ATCC 6538 clinical isolates after 18 to 20 hrs in aerobic condition by CLSI protocol based broth microdilution assay; type: functional
Staphylococcus aureus [3] = test: Antibacterial activity against Methicillin-resistant Staphylococcus aureus USA700-NRS386 clinical isolates after 18 to 20 hrs in aerobic condition by CLSI protocol based broth microdilution assay; type: functional
Staphylococcus aureus [4] = test: Antibacterial activity against vancomycin-resistant Staphylococcus aureus isolate 10 after 18 to 20 hrs in aerobic condition by CLSI-based broth microdilution assay; type: functional
Enterococcus faecalis [5] = test: Antibacterial activity against vancomycin-resistant Enterococcus faecalis ATCC 51299 clinical isolates after 18 to 20 hrs in aerobic condition by CLSI-based broth microdilution assay; type: functional
Listeria monocytogenes = test: Antibacterial activity against Listeria monocytogenes ATCC 19111 after 18 to 20 hrs in aerobic condition by CLSI-based broth microdilution assay; type: functional
Streptococcus pneumoniae [6] = test: Antibacterial activity against methicillin-resistant Streptococcus pneumoniae ATCC 700677 clinical isolates after 18 to 20 hrs by CLSI-based broth microdilution assay; type: functional
Acinetobacter baumannii [7] = test: Antibacterial activity against Acinetobacter baumannii NR 17786 clinical isolates after 18 to 20 hrs in aerobic condition by CLSI-based broth microdilution assay; type: functional
Acinetobacter baumannii [8] = test: Antibacterial activity against Acinetobacter baumannii NR 17785 clinical isolates after 18 to 20 hrs in aerobic condition by CLSI-based broth microdilution assay; type: functional
Escherichia coli [9] = test: Antibacterial activity against Escherichia coli BW25113 clinical isolates after 18 to 20 hrs in aerobic condition by CLSI-based broth microdilution assay; type: functional
Klebsiella pneumoniae [10] = test: Antibacterial activity against Klebsiella pneumoniae BAA-1144 clinical isolates after 18 to 20 hrs in aerobic condition by CLSI-based broth microdilution assay; type: functional
Salmonella typhimurium = test: Antibacterial activity against Salmonella typhimurium ATCC 700720 after 18 to 20 hrs in aerobic condition by CLSI-based broth microdilution assay; type: functional, Salmonella enterica subsp. enterica serovar Typhimurium; settings: Salmonella enterica
Shigella flexneri = test: Antibacterial activity against Shigella flexneri ATCC 9199 clinical isolates after 18 to 20 hrs in aerobic condition by CLSI-based broth microdilution assay; type: functional
Pseudomonas aeruginosa = test: Antibacterial activity against Pseudomonas aeruginosa ATCC 15442 clinical isolates after 18 to 20 hrs in aerobic condition by CLSI-based broth microdilution assay; type: functional
Escherichia coli [11] = test: Antibacterial activity against carbapenem-resistant Escherichia coli BAA-2452 clinical isolates after 18 to 20 hrs in aerobic condition by CLSI-based broth microdilution assay; type: functional
Klebsiella pneumoniae [12] = test: Antibacterial activity against carbapenem-resistant Klebsiella pneumoniae ATCC BAA-1705 clinical isolates after 18 to 20 hrs in aerobic condition by CLSI-based broth microdilution assay; type: functional
Staphylococcus aureus [13] = test: Antibiofilm activity against methicillin-resistant Staphylococcus aureus NRS384-USA300 clinical isolates assessed as inhibition of biofilm formation at 0.5 times MIC incubated for 24 hrs by crystal violet staining based spectrophotometric method relative to control; type: functional
Salmonella enteritidis [14] = test: Antibacterial activity against Salmonella enteritidis ATCC 14028 infected in mouse J774 cells assessed as reduction in intracellular bacterial cells at 2 times MIC incubated for 24 hrs followed by re-plating on TSA plate and measured after 18 to 22 hrs relative to control; type: functional, Salmonella enterica subsp. enterica serovar Enteritidis; design: scale not given: the % may be the effect or the level left
Outline: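 J774 murine macrophages infected with Salmonella enteritidis ATCC 14028, then treated at 2×MIC for 24 h, in triplicate. Read-out is the percent reduction in intracellular colony forming units versus the untreated control.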

[15] = Stability in human liver microsomes assessed as compound remaining incubated for 45 mins in presence of NADPH by LC/MS/MS analysis; type: ADME, Microsome; settings: read-out: Stability
Outline: (§1)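 Two independent runs (1st and 2nd) were done at each time point, and the mean percent remaining is reported. Incubations were run both with and without NADPH. Half-life and intrinsic clearance (Clint) were derived from the time-course data.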

[16] = Stability in human liver microsomes assessed as compound remaining incubated for 60 mins in absence of NADPH by LC/MS/MS analysis; type: ADME, Microsome; settings: read-out: Stability; outline: as §1
[17] = Apparent permeability across apical to basolateral side in human Caco2 cells after 2 hrs by LC/MS/MS analysis; type: ADME, cell-based; settings: Caco-2
[18] = biological target: T1, Ditrans,polycis-undecaprenyl-diphosphate synthase ((2E,6E)-farnesyl-diphosphate specific) (Escherichia coli (strain K12)) (UniProt P60472); test: Inhibition of Escherichia coli UPPS using FPP/IPP as substrate preincubated for 30 mins followed by substrates addition and measured after 30 mins by malachite green reagent based assay
T1 sequence (whole entry): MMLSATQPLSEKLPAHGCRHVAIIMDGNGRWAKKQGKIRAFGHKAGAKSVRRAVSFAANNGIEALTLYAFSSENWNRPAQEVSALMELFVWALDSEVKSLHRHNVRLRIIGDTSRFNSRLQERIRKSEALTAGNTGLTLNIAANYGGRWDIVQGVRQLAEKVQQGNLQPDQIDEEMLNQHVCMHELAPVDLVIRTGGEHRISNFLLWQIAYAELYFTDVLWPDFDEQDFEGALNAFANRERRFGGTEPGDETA

Staphylococcus aureus [19] = test: Ratio of MBC to MIC for Methicillin-sensitive Staphylococcus aureus NRS107 clinical isolates; type: functional
[20] = test system: Staphylococcus epidermidis; test: Ratio of MBC to MIC for Staphylococcus epidermidis NRS101 clinical isolates; type: functional
Enterococcus faecalis [21] = test: Ratio of MBC to MIC for vancomycin-resistant Enterococcus faecalis ATCC 51299 clinical isolates; type: functional
Enterococcus faecium = test: Ratio of MBC to MIC for vancomycin-resistant Enterococcus faecium ATCC 700221 clinical isolates; type: functional
Streptococcus pneumoniae [22] = test: Ratio of MBC to MIC for cephalosporin-resistant Streptococcus pneumoniae ATCC 51916 clinical isolates; type: functional
Streptococcus pneumoniae [23] = test: Ratio of MBC to MIC for […] Streptococcus pneumoniae ATCC 700677 clinical isolates; type: functional
Acinetobacter baumannii [24] = test: Ratio of MBC to MIC for Acinetobacter baumannii ATCC BAA 1141 clinical isolates; type: functional
Escherichia coli [25] = test: Ratio of MBC to MIC for Escherichia coli BW25113 clinical isolates; type: functional
Escherichia coli [26] = test: Ratio of MBC to MIC for Escherichia coli ATCC 25922 clinical isolates; type: functional
[27] = test system: Enterobacter cloacae subsp. cloacae; test: Ratio of MBC to MIC for Enterobacter cloacae subsp. cloacae ATCC BAA-1143 clinical isolates; type: functional
Klebsiella pneumoniae [28] = test: Ratio of MBC to MIC for Klebsiella pneumoniae BAA-1144 clinical isolates; type: functional
Salmonella enteritidis [29] = test: Ratio of MBC to MIC for Salmonella enteritidis ATCC 13076 clinical isolates; type: functional, Salmonella enterica subsp. enterica serovar Enteritidis
Salmonella enteritidis [30] = test: Ratio of MBC to MIC for Salmonella enteritidis ATCC 14028 clinical isolates; type: functional, Salmonella enterica subsp. enterica serovar Enteritidis
Clostridioides difficile = test: Ratio of MBC to MIC for Clostridium difficile ATCC BAA 1870; type: functional
Acinetobacter baumannii [31] = test: microbe, parasite or virus in culture; settings: ATCC BAA 1747

Structure (SMILES) | MIC (Staphylococcus aureus [1]) [µg/mL] | MIC (Staphylococcus aureus [2]) [µg/mL] | MIC (Staphylococcus aureus [3]) [µg/mL] | MIC (Staphylococcus aureus [4]) [µg/mL] | MIC (Enterococcus faecalis [5]) [µg/mL] | MIC (Listeria monocytogenes) [µg/mL] | MIC (Streptococcus pneumoniae [6]) [µg/mL] | MIC (Acinetobacter baumannii [7]) [µg/mL] | MIC (Acinetobacter baumannii [8]) [µg/mL] | MIC (Escherichia coli [9]) [µg/mL] | MIC (Klebsiella pneumoniae [10]) [µg/mL] | MIC (Salmonella typhimurium) [µg/mL] | MIC (Shigella flexneri) [µg/mL] | MIC (Pseudomonas aeruginosa) [µg/mL] | MIC (Escherichia coli [11]) [µg/mL] | MIC (Klebsiella pneumoniae [12]) [µg/mL] | remaining at 0.75 h [15] [%] | remaining at 1 h [16] [%] | Papp A→B at 2 h [17] [×10⁻⁶ cm/s] | inhibition [18] | other results
C/C(=N\NC(=N)N)c1cnn(-c2ccc(C#CC3CCCC3)cc2)c1C | 1 (≈ 2.87 µM) | 0.5 (≈ 1.43 µM) | 1 (≈ 2.87 µM) | 0.5 (≈ 1.43 µM) | 0.5 (≈ 1.43 µM) | 0.5 (≈ 1.43 µM) | 0.5 (≈ 1.43 µM) | 8 (≈ 23 µM) | 4 (≈ 11.5 µM) | 8 (≈ 23 µM) | 8 (≈ 23 µM) | 8 (≈ 23 µM) | 8 (≈ 23 µM) | 32 (≈ 91.8 µM) | 4 (≈ 11.5 µM) | 8 (≈ 23 µM) | 81 | 91 | 0.01 | inactive | inhibition (INH) (Staphylococcus aureus [13]): 31%; Activity (Salmonella enteritidis [14]): 98%; Ratio (Staphylococcus aureus [19]): <=2; Ratio [20]: <3; Ratio (Enterococcus faecalis [21]): <3; Ratio (Enterococcus faecium): <3; Ratio (Streptococcus pneumoniae [22]): <3; Ratio (Streptococcus pneumoniae [23]): <3; Ratio (Acinetobacter baumannii [24]): >=1; Ratio (Escherichia coli [25]): >=1; Ratio (Escherichia coli [26]): >=1; Ratio [27]: > 1; Ratio (Klebsiella pneumoniae [28]): >=1; Ratio (Salmonella enteritidis [29]): >=1; Ratio (Salmonella enteritidis [30]): >=1; Ratio (Clostridioides difficile): <3; MIC (Acinetobacter baumannii [31]): 4 µg/mL (≈ 11.5 µM)
C/C(=N\NC1=NCCN1)c1cnn(-c2ccc(C#CC3CCCC3)cc2)c1C | 4 (≈ 10.7 µM) | 1 (≈ 2.67 µM) | 4 (≈ 10.7 µM) | 8 (≈ 21.4 µM) | 8 (≈ 21.4 µM) | 4 (≈ 10.7 µM) | 4 (≈ 10.7 µM) | 16 (≈ 42.7 µM) | 8 (≈ 21.4 µM) | 64 (≈ 171 µM) | 64 (≈ 171 µM) | 64 (≈ 171 µM) | 32 (≈ 85.4 µM) | 64 (≈ 171 µM) | 16 (≈ 42.7 µM) | 64 (≈ 171 µM) | 79 | 97 | 0.1 | inactive | Ratio (Staphylococcus aureus [19]): <=2; Ratio [20]: <3; Ratio (Enterococcus faecalis [21]): <3; Ratio (Enterococcus faecium): <3; Ratio (Streptococcus pneumoniae [22]): <3; Ratio (Streptococcus pneumoniae [23]): <3; Ratio (Acinetobacter baumannii [24]): >=1; Ratio (Escherichia coli [25]): >=1; Ratio (Escherichia coli [26]): >=1; Ratio [27]: > 1; Ratio (Klebsiella pneumoniae [28]): >=1; Ratio (Salmonella enteritidis [29]): >=1; Ratio (Salmonella enteritidis [30]): >=1; Ratio (Clostridioides difficile): <3; MIC (Acinetobacter baumannii [31]): 16 µg/mL (≈ 42.7 µM)
